# Assay results reported in ChEMBL document CHEMBL4373711, “Development of 3,5-Dinitrophenyl-Containing 1,2,4-Triazoles and Their Trifluoromethyl Analogues as Highly Efficient Antitubercular Agents Inhibiting Decaprenylphosphoryl-β-d-ribofuranose 2'-Oxidase” (J Med Chem, 2019).
# Activity calls are given as the source filed them. No cut-off for these calls is given here.
# What was measured:
# Mycobacterium kansasii [1] = assay: Antimycobacterial activity against Mycobacterium kansasii CNCTC My 235/80 after 7 days; type: functional; conditions: CNCTC My 235/80, 168 h
# In short: (§1)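 Microdilution in Šula's semisynthetic medium; compounds in DMSO at 32–0.03 µM. Inoculum from 1.0 McFarland suspension diluted 10-4. […] Isoniazid and rifampicin as reference drugs.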
# [2] = Genotoxicity in Salmonella typhimurium TA100 at 30 uM in presence of rat liver S9 fraction by Ames test; type: toxicity, subcellular; conditions: salmonella enterica subsp. enterica serovar typhimurium, s9, 30 µM
# In short: (§2)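 Microplate fluctuation Ames reverse-mutation test following kit instructions; TA98 detects frameshift and TA100 base-exchange mutations. Compound at 30 µM final with Aroclor-1254-induced rat liver S9 plus cofactors.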
# [3] = Cytotoxicity against human HepG2 cells assessed as cell viability at 30 uM after 48 hrs by CellTiter 96 aqueous one solution assay relative to control; type: cell-based; conditions: read-out: Activity
# In short: (§3)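 HepG2 (DMEM, 10% FBS, 1 mM pyruvate) or A431 (DMEM, 10% FBS) seeded 10,000 cells/well, 24 h at 37 °C, 5% CO2, then 30 µM compound for 48 h. MTS reagent 60 min, absorbance 490 nm, background subtracted; 0.1% DMSO vehicle = 100%, 10% SDS = 0% viability.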
# Mycobacterium kansasii [4] = assay: Antimycobacterial activity against Mycobacterium kansasii CNCTC My 235/80 after 14 days; type: functional; conditions: CNCTC My 235/80, 336 h; in short: as §1
# [5] = system: Mycobacterium tuberculosis; assay: Antimycobacterial activity against XDR Mycobacterium tuberculosis Praha 131 after 14 days; type: functional; conditions: Praha 131, 336 h
# In short: (§4)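 M. tuberculosis strains (H37Rv and clinical MDR/XDR isolates) tested by microdilution in Šula's semisynthetic medium. Compounds were dissolved in DMSO and tested at 32 to 0.03 µM in twofold steps. Inoculum was a 1.0 McFarland suspension diluted 10-3. Plates were incubated at 37 °C and read at 14 and 21 days.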
# Mycobacterium kansasii [6] = assay: Antimycobacterial activity against Mycobacterium kansasii 6509/96 after 14 days; type: functional; conditions: 6509/96, 336 h; in short: as §1
# [7] = system: Mycobacterium tuberculosis; assay: Antimycobacterial activity against XDR Mycobacterium tuberculosis Praha 131 after 21 days; type: functional; conditions: Praha 131, 504 h; in short: as §4
# [8] = system: Mycobacterium tuberculosis; assay: Antimycobacterial activity against Mycobacterium tuberculosis H37Rv CNCTC My 331/88 after 14 days; type: functional; conditions: H37Rv CNCTC My 331/88, 336 h; in short: as §4
# Mycobacterium avium [9] = assay: Antimycobacterial activity against Mycobacterium avium CNCTC My 330/88 after 21 days; type: functional; conditions: CNCTC My 330/88, 504 h
# In short: (§5)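 M. avium was tested by microdilution in Šula's semisynthetic medium, with compounds dissolved in DMSO and serially diluted from 1000 down to 1. Inoculum was a 1.0 McFarland suspension diluted 10-5. Plates were incubated at 37 °C and read at 14 and 21 days. […] Isoniazid and rifampicin served as standards.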
# [10] = system: Mycobacterium tuberculosis; assay: Antimycobacterial activity against Mycobacterium tuberculosis H37Rv CNCTC My 331/88 after 21 days; type: functional; conditions: H37Rv CNCTC My 331/88, 504 h; in short: as §4
# Mycobacterium kansasii [11] = assay: Antimycobacterial activity against Mycobacterium kansasii CNCTC My 235/80 after 21 days; type: functional; conditions: CNCTC My 235/80, 504 h; in short: as §1
# Mycobacterium kansasii [12] = assay: Antimycobacterial activity against Mycobacterium kansasii 6509/96 after 7 days; type: functional; conditions: 6509/96, 168 h; in short: as §1
# [13] = Genotoxicity in Salmonella typhimurium TA98 at 30 uM in presence of rat liver S9 fraction by Ames test; type: toxicity, subcellular; conditions: salmonella enterica subsp. enterica serovar typhimurium, s9, 30 µM; in short: as §2
# A-431 = assay: Cytotoxicity against human A431 cells assessed as reduction in cell viability after 48 hrs by CellTiter 96 aqueous one solution assay; type: cell-based; conditions: A-431, 48 h
# Mycobacterium avium [14] = assay: Antimycobacterial activity against Mycobacterium avium CNCTC My 330/88 after 14 days; type: functional; conditions: CNCTC My 330/88, 336 h; in short: as §5
# Mycobacterium kansasii [15] = assay: Antimycobacterial activity against Mycobacterium kansasii 6509/96 after 21 days; type: functional; conditions: 6509/96, 504 h; in short: as §1
# [16] = Cytotoxicity against human A431 cells assessed as cell viability at 30 uM after 48 hrs by CellTiter 96 aqueous one solution assay relative to control; type: cell-based, A-431; conditions: read-out: Activity; in short: as §3
# HepG2 = assay: Cytotoxicity against human HepG2 cells assessed as reduction in cell viability after 48 hrs by CellTiter 96 aqueous one solution assay; type: cell-based; conditions: HepG2, 48 h
# Staphylococcus aureus [17] = assay: Antibacterial activity against Staphylococcus aureus subsp. aureus ATCC 29213 CCM 4223 at highest concentration measured after 24 to 48 hrs by alamar blue dye based broth microdilution assay; type: functional, organism-based
# Pseudomonas aeruginosa = assay: Antibacterial activity against Pseudomonas aeruginosa ATCC 27853 CCM 3955 at highest concentration measured after 24 to 48 hrs by alamar blue dye based broth microdilution assay; type: functional, organism-based
# Candida albicans = assay: Antifungal activity against Candida albicans ATCC 24433 CCM 8320 at highest concentration measured after 24 to 48 hrs by alamar blue dye based broth microdilution assay; type: functional, organism-based
# Enterococcus faecalis = assay: Antibacterial activity against Enterococcus faecalis ATCC 29212 CCM 4224 at highest concentration measured after 24 to 48 hrs by alamar blue dye based broth microdilution assay; type: functional, organism-based
# Aspergillus fumigatus = assay: Antifungal activity against Aspergillus fumigatus ATCC 204305 at highest concentration measured after 24 to 48 hrs by alamar blue dye based broth microdilution assay; type: functional, organism-based
# Klebsiella pneumoniae = assay: Antibacterial activity against Klebsiella pneumoniae at highest concentration measured after 24 to 48 hrs by alamar blue dye based broth microdilution assay; type: functional, organism-based
# Serratia marcescens = assay: Antibacterial activity against Serratia marcescens at highest concentration measured after 24 to 48 hrs by alamar blue dye based broth microdilution assay; type: functional, organism-based
# Escherichia coli = assay: Antibacterial activity against Escherichia coli ATCC 25922 CCM 3954 at highest concentration measured after 24 to 48 hrs by alamar blue dye based broth microdilution assay; type: functional, organism-based
# Aspergillus flavus = assay: Antifungal activity against Aspergillus flavus CCM 8363 at highest concentration measured after 24 to 48 hrs by alamar blue dye based broth microdilution assay; type: functional, organism-based
# [18] = system: Trichophyton interdigitale; assay: Antifungal activity against Trichophyton interdigitale ATCC 9533 CCM 8377 at highest concentration measured after 72 to 120 hrs by alamar blue dye based broth microdilution assay; type: functional
# Pichia kudriavzevii = assay: Antifungal activity against Candida krusei ATCC 6258 CCM8271 at highest concentration measured after 24 to 48 hrs by alamar blue dye based broth microdilution assay; type: functional, organism-based
# Candida tropicalis = assay: Antifungal activity against Candida tropicalis ATCC 750 CCM 8264 at highest concentration measured after 24 to 48 hrs by alamar blue dye based broth microdilution assay; type: functional, organism-based
# Lichtheimia corymbifera = assay: Antifungal activity against Lichtheimia corymbifera CCM 8077 at highest concentration measured after 24 to 48 hrs by alamar blue dye based broth microdilution assay; type: functional, organism-based
# Candida parapsilosis = assay: Antifungal activity against Candida parapsilosis ATCC 22019 CCM 8260 at highest concentration measured after 24 to 48 hrs by alamar blue dye based broth microdilution assay; type: functional, organism-based
# Staphylococcus aureus [19] = assay: Antibacterial activity against methicillin-resistant Staphylococcus aureus subsp. aureus ATCC 43300 CCM 4750 at highest concentration measured after 24 to 48 hrs by alamar blue dye based broth microdilution assay; type: functional, organism-based
# [20] = system: Staphylococcus epidermidis; assay: Antibacterial activity against Staphylococcus epidermidis at highest concentration measured after 24 to 48 hrs by alamar blue dye based broth microdilution assay; type: functional, organism-based
Compound,MIC99 (Mycobacterium kansasii [1]),"viability at 48 h, 30 µM [3]",MIC99 (Mycobacterium kansasii [4]),MIC99 [5],MIC99 (Mycobacterium kansasii [6]),MIC99 [7],MIC99 [8],MIC99 (Mycobacterium avium [9]),MIC99 [10],MIC99 (Mycobacterium kansasii [11]),MIC99 (Mycobacterium kansasii [12]),IC50 (A-431),MIC99 (Mycobacterium avium [14]),MIC99 (Mycobacterium kansasii [15]),"viability at 48 h, 30 µM [16]",IC50 (HepG2),Activity (Staphylococcus aureus [17]),Activity (Pseudomonas aeruginosa),Activity (Candida albicans),Activity (Enterococcus faecalis),other results
O=[N+]([O-])c1cc(-c2nnc(SCc3ccc(Cl)c(Cl)c3)n2Cc2ccccc2)cc(C(F)(F)F)c1,4 µM,104%,4 µM,2 µM,4 µM,2 µM,2 µM,250 µM,2 µM,4 µM,4 µM,> 30 µM,250 µM,8 µM,80%,> 30 µM,–,–,–,–,Activity [2]: Non-Toxic; Activity [13]: Non-Toxic
CCCSc1nnc(-c2cc([N+](=O)[O-])cc([N+](=O)[O-])c2)n1Cc1ccccc1,0.125 µM,90%,0.25 µM,0.125 µM,0.25 µM,0.125 µM,0.06 µM,250 µM,0.125 µM,0.25 µM,0.25 µM,> 30 µM,250 µM,0.5 µM,123%,> 30 µM,inactive,inactive,inactive,inactive,Activity (Aspergillus fumigatus): inactive; Activity (Klebsiella pneumoniae): inactive; Activity (Serratia marcescens): inactive; Activity (Escherichia coli): inactive; Activity (Aspergillus flavus): inactive; Activity [18]: inactive; Activity (Pichia kudriavzevii): inactive; Activity (Candida tropicalis): inactive; Activity (Lichtheimia corymbifera): inactive; Activity (Candida parapsilosis): inactive; Activity (Staphylococcus aureus [19]): inactive; Activity [20]: inactive
O=[N+]([O-])c1cc(-c2nnc(SCc3ccc(Br)cc3)n2Cc2ccccc2)cc([N+](=O)[O-])c1,0.125 µM,104%,0.25 µM,0.125 µM,0.125 µM,0.25 µM,0.125 µM,62 µM,0.25 µM,0.25 µM,0.125 µM,> 30 µM,62 µM,0.25 µM,110%,> 30 µM,inactive,inactive,inactive,inactive,Activity (Aspergillus fumigatus): inactive; Activity (Klebsiella pneumoniae): inactive; Activity (Serratia marcescens): inactive; Activity (Escherichia coli): inactive; Activity (Aspergillus flavus): inactive; Activity [18]: inactive; Activity (Pichia kudriavzevii): inactive; Activity (Candida tropicalis): inactive; Activity (Lichtheimia corymbifera): inactive; Activity (Candida parapsilosis): inactive; Activity (Staphylococcus aureus [19]): inactive; Activity [20]: inactive
Nc1ccc2cc3ccccc3cc2c1 [2-AMINOANTHRACENE],–,–,–,–,–,–,–,–,–,–,–,–,–,–,–,–,–,–,–,–,Activity [2]: Toxic; Activity [13]: Toxic
CCn1c(SCc2ccccc2)nnc1-c1cc([N+](=O)[O-])cc([N+](=O)[O-])c1,0.03 µM,156%,0.03 µM,0.03 µM,0.03 µM,0.03 µM,0.03 µM,250 µM,0.03 µM,0.03 µM,0.03 µM,> 30 µM,250 µM,0.03 µM,90%,> 30 µM,inactive,inactive,inactive,inactive,Activity (Aspergillus fumigatus): inactive; Activity (Klebsiella pneumoniae): inactive; Activity (Serratia marcescens): inactive; Activity (Escherichia coli): inactive; Activity (Aspergillus flavus): inactive; Activity [18]: inactive; Activity (Pichia kudriavzevii): inactive; Activity (Candida tropicalis): inactive; Activity (Lichtheimia corymbifera): inactive; Activity (Candida parapsilosis): inactive; Activity (Staphylococcus aureus [19]): inactive; Activity [20]: inactive
